Calls of active or inactive are those of the source. No cut-off for these calls is given here.
Key:
MDCK [1] = test: Induction of intracellular calcium level in MDCK cells at 50 uM by Fura-2 in presence of calcium relative to diallyl trisulfide; type: functional, Canis lupus familiaris
MDCK [2] = test: Cytotoxicity against MDCK cells assessed as decrease in cell viability after 16 hrs by tetrazolium salt WST-1 assay; type: functional, cell-based; conditions: Canis lupus familiaris
In short: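 MDCK cells plated at 1 × 10^4 per well and grown 24 h to 70% confluence, then exposed 16 h to compound (0–2 mM range). Cells washed, then incubated 2 h at 37 °C with WST-1; absorbance read at 450 nm. Values expressed as percent of vehicle control (0.1% DMSO). n = 5.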

MDCK [3] = test: Cell cycle arrest in MDCK cells assessed as accumulation at G1 phase at 100 uM after 16 hrs by flow cytometric analysis (reference value: 55.7%); type: functional, Canis lupus familiaris
MDCK [4] = test: Cell cycle arrest in MDCK cells assessed as accumulation at S phase at 100 uM after 16 hrs by flow cytometric analysis (reference value: 24.5%); type: functional, Canis lupus familiaris
MDCK [5] = test: Cell cycle arrest in MDCK cells assessed as accumulation at G2/M phase at 100 uM after 16 hrs by flow cytometric analysis (reference value: 19.8%); type: functional, Canis lupus familiaris
MDCK [6] = test: Cell cycle arrest in MDCK cells assessed as accumulation at subG1 phase at 100 uM after 16 hrs by flow cytometric analysis (reference value: 0.5%); type: functional, Canis lupus familiaris
MDCK [7] = test: Induction of intracellular calcium level in MDCK cells at 25 to 100 uM by Fura-2 in presence of extracellular calcium; type: functional, cell-based; conditions: Canis lupus familiaris
In short: (§1)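 Trypsinized cells recovered 1 h, then loaded with 2 μM fura-2/AM for 30 min at 25 °C. Cells washed and resuspended in Ca2+-containing medium (2 mM CaCl2, 2 mM HEPES, pH 7.4); 0.5 million cells/mL in a stirred cuvette at 25 °C. Compound added at 30 s and recorded to 250 s. Excitation at 340/380 nm, emission at 510 nm. Calibration used Triton X-100 then 10 mM EGTA; Kd 155 nM. n = 5.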

MDCK [8] = test: Induction of intracellular calcium level in MDCK cells assessed as sustained phase at 100 uM within 250 secs by Fura-2 in presence of extracellular calcium; type: functional, cell-based; conditions: Canis lupus familiaris; in short: as §1
MDCK [9] = test: Induction of intracellular calcium level in MDCK cells assessed as rise in fura-2 340/380 excitation signal ratio at 100 uM treated at 30 secs by Fura-2 in presence of extracellular calcium; type: functional, cell-based; conditions: Canis lupus familiaris; in short: as §1
MDCK [10] = test: Induction of intracellular calcium level in MDCK cells at 100 uM by Fura-2 in calcium free medium in presence of endoplasmic reticulum Ca2+-ATPase inhibitor thapsigargin; type: functional, cell-based; conditions: Canis lupus familiaris
In short: (§2)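 Fura-2-loaded MDCK suspension (0.5 million cells/mL) in Ca2+-free medium, where CaCl2 was replaced by 0.1 mM EGTA; 25 °C, stirred cuvette. Signals recorded at 340/380 nm excitation and 510 nm emission every 1 s. Store depletion used 1 μM thapsigargin, applied before compound or after 220 s compound preincubation. Phospholipase C tests used 10 μM ATP and 2 μM U73122. [Ca2+]i calculated with Kd 155 nM. Means ± SEM, n = 5.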

MDCK [11] = test: Induction of intracellular calcium level in MDCK cells at 100 uM preincubated 220 secs by Fura-2 in calcium free medium in presence of endoplasmic reticulum Ca2+-ATPase inhibitor thapsigargin; type: functional, cell-based; conditions: Canis lupus familiaris; in short: as §2
MDCK [12] = test: Induction of intracellular calcium level in MDCK cells at 100 uM by Fura-2 in presence of calcium and 1 uM nicardipine L-type calcium channel blocker; type: functional, cell-based; conditions: Canis lupus familiaris
In short: (§3)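 Fura-2-loaded MDCK cells in Ca2+-containing medium at 25 °C, pretreated 1 min with the 1 μM L-type blocker before 100 μM compound was added at 30 s. Response taken as net area under the [Ca2+]i curve from 30 to 250 s, expressed as percent of unblocked control. Means ± SEM of five experiments.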

MDCK [13] = test: Induction of intracellular calcium level in MDCK cells at 100 uM assessed as calcium influx by Fura-2 in presence of calcium and 1 uM verapamil L-type calcium channel blocker; type: functional, cell-based; conditions: Canis lupus familiaris; in short: as §3
MDCK [14] = test: Induction of intracellular calcium level in MDCK cells at 100 uM assessed as calcium influx by Fura-2 in presence of calcium and 1 uM diltiazem L-type calcium channel blocker; type: functional, cell-based; conditions: Canis lupus familiaris; in short: as §3
MDCK [15] = test: Induction of intracellular calcium level in MDCK cells at 100 uM by Fura-2 in presence of calcium and 10 nM phorbol myristate acetate protein kinase C activator; type: functional, cell-based; conditions: Canis lupus familiaris
In short: (§4)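 Fura-2-loaded MDCK cells in Ca2+-containing medium (2 mM CaCl2, pH 7.4) at 25 °C, pretreated with 10 nM phorbol myristate acetate or 2 μM GF109203X before 100 μM compound. [Ca2+]i was read from the 340/380 nm fura-2 ratio. n = 5.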

MDCK [16] = test: Induction of intracellular calcium level in MDCK cells at 100 uM by Fura-2 in presence of calcium and 2 uM GF109203 X acetate protein kinase C inhibitor; type: functional, cell-based; conditions: Canis lupus familiaris; in short: as §4
MDCK [17] = test: Induction of intracellular calcium level in MDCK cells at 1 uM by Fura-2 in presence of extracellular calcium; conditions: Canis lupus familiaris
MDCK [18] = test: Induction of intracellular calcium level in MDCK cells at 100 uM by Fura-2 in calcium free medium in presence of phospholipase C inhibitor U73122; conditions: Canis lupus familiaris
MDCK [19] = test: Induction of intracellular calcium level in MDCK cells assessed as net peak value at 10 uM by Fura-2 in calcium free medium; type: functional, Canis lupus familiaris; in short: as §2
MDCK [20] = test: Induction of intracellular calcium level in MDCK cells at 10 uM by Fura-2 in calcium free medium in presence of 10 uM U73343 inactive analogue of U73122 phospholipase C inhibitor; type: functional, cell-based; conditions: Canis lupus familiaris
In short: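 MDCK cells were trypsinized, recovered 1 h, then loaded with 2 μM fura-2/AM for 30 min at 25 °C. They were read in a stirred cuvette at 25 °C (0.5 million cells/mL) in Ca2+-free medium with 0.1 mM EGTA in place of CaCl2. Ex 340/380 nm, em 510 nm, 1 s intervals. Pretreatment was 2 μM U73122 or 10 μM U73343 before ATP. Kd 155 nM; n=5.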

C=CCSSCC=C [DIALLYLDISULFIDE]
Activity (MDCK [1]): 45.6%
Activity (MDCK [2]): Dose-dependent effect
IC50 (MDCK [2]): 1820 µM
Activity (MDCK [3]): 53.3%
Activity (MDCK [4]): 26.8%
Activity (MDCK [5]): 20%
Activity (MDCK [6]): 7.1%

C=CCSCC=C [DIALLYL SULFIDE]
Activity (MDCK [1]; Canis lupus familiaris): inactive
Activity (MDCK [2]): Dose-dependent effect
IC50 (MDCK [2]): 3260 µM
Activity (MDCK [3]): 53.3%
Activity (MDCK [4]): 27.7%
Activity (MDCK [5]): 19%
Activity (MDCK [6]): 1.1%

C=CCSSSCC=C [ALLITRIDIN]
Activity (MDCK [7]): Dose-dependent effect
Activity (MDCK [8]): Active
Activity (MDCK [9]): Active
Activity (MDCK [10]): inactive
Activity (MDCK [11]): inactive
Activity (MDCK [12]): inactive
Activity (MDCK [13]): Active
Activity (MDCK [14]): Active
Activity (MDCK [15]): Active
Activity (MDCK [16]): Active
IC50 (MDCK [2]): 50 µM
Activity (MDCK [3]): 26.8%
Activity (MDCK [4]): 34.6%
Activity (MDCK [5]): 38.6%
Activity (MDCK [6]): 33.1%
Activity (MDCK [17]): inactive
Activity (MDCK [18]): Active

Nc1ncnc2c1ncn2[C@@H]1O[C@H](COP(=O)(O)OP(=O)(O)OP(=O)(O)O)[C@@H](O)[C@H]1O [ADENOSINE TRIPHOSPHATE]
Activity (MDCK [19]): 132 nM
Activity (MDCK [20]): Active
Activity (MDCK [18]): inactive
